This note sets out measurements from ChEMBL document CHEMBL1177821, “Structure-activity relationships and hepatic safety risks of thiazole agonists of the thrombopoietin receptor” (Bioorg Med Chem Lett, 2010).

Calls of active or inactive are those of the source. No cut-off for these calls is given here.

One data set concerns the target T1, Thrombopoietin receptor (Homo sapiens, UniProt P40238).
T1 sequence (P40238 whole entry): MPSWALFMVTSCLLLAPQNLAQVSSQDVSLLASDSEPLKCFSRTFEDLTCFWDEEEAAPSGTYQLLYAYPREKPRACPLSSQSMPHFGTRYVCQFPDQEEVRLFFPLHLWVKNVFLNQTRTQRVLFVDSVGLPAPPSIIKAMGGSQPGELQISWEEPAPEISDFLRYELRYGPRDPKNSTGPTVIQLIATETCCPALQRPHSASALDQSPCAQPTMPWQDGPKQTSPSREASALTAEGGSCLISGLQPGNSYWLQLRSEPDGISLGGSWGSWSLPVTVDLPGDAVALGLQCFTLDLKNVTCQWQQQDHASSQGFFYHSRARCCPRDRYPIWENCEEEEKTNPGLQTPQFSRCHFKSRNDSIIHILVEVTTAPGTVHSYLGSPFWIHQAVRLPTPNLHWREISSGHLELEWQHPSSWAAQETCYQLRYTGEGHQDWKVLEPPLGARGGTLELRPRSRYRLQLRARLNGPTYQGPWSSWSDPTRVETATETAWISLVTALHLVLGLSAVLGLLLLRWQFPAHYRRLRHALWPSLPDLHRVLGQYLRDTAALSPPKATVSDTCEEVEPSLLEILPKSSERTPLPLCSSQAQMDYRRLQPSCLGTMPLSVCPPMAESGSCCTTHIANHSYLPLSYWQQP
As to the kind of experiment: Agonist activity at human TPO receptor expressed in murine BaF3 cells.

Data set [1] has as its system Rattus norvegicus. The data set can be described thus: Toxicity in rat assessed as histopathological changes at 10 to 150 mg/kg, po after 4 days. In kind it is organism-based. Also on record: dose 10-150 mg/kg, route oral. The settings on record: in vivo, 96 h. Summed up: (§1)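 Rats dosed orally once daily for four days at 10, 50 or 150 mg/kg, four animals per dose. Clinical pathology including ALT and bilirubin checked on days 1 and 5. Histopathology examined.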

The species entered for data set [2] is Mus musculus. As to the kind of experiment: Increase of platelets level in mouse measured after 6 days. The class given is functional, organism-based. A digest of the protocol: (§2)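 Human TPO receptor transgenic mice (knock-out/human knock-in of receptor exons 8–10, spanning the transmembrane domain) and wild-type mice given compound on days 0 and 1. Platelets counted on day 6.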

The subject of data set [3] is Rattus norvegicus. The data set can be described thus: Toxicity in rat assessed as change in clinical pathology at 10 to 150 mg/kg, po after 4 days. In kind it is organism-based. Also on record: dose 10-150 mg/kg, route oral. To be noted: in vivo, 96 h. A digest of the protocol:
as §1

Data set [4] is filed under the species Mus musculus. The data set can be described thus: Increase of platelets level in human TPO receptor transgenic mouse measured after 6 days. The class given is functional, organism-based. Summed up: as §2
Data set [5] can be described thus: Cmax in rat at 50 mg/kg, po. In kind it is ADME, organism-based. More on the design: dose 50 mg/kg, route oral. The settings on record: in vivo. A digest of the protocol:
(§3)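 Rats given single oral doses of 50, 250 or 500 mg/kg, with a separate vehicle control group in each study. Mean Cmax (µg/mL) and mean AUC0–24 (µg h/mL) taken as total (bound plus unbound) plasma concentrations.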

Data set [6] can be described thus: AUC (0 to 24 hrs) in rat at 500 mg/kg, po. In kind it is ADME, organism-based. Also on record: time < 24 hr, dose 500 mg/kg, route oral. The settings on record: plasma. A digest of the protocol:
as §3

Data set [7] relates to Rattus norvegicus. The data set can be described thus: Toxicity in rat assessed as elevation of ALT level at 50 mg/kg, po. The class given is organism-based. More on the design: dose 50 mg/kg, route oral. The settings on record: in vivo. A digest of the protocol: (§4)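 Single oral doses of 50, 250 or 500 mg/kg given to rats, each study with its own control group. Mean serum AST and ALT (IU/L) measured. Histopathology of liver also examined.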

Data set [8] relates to Rattus norvegicus. As to the kind of experiment: Toxicity in rat assessed as elevation of AST level at 50 mg/kg, po. To be noted: in vivo. Also on record: dose 50 mg/kg, route oral. In kind it is organism-based. A digest of the protocol:
as §4

Data set [9] relates to Rattus norvegicus. As to the kind of experiment: Toxicity in rat assessed as elevation of AST level at 500 mg/kg, po. In kind it is organism-based. More on the design: dose 500 mg/kg, route oral. The settings on record: in vivo. A digest of the protocol:
as §4

Data set [10] deals with Rattus norvegicus. The data set can be described thus: Toxicity in rat assessed as elevation of ALT level at 500 mg/kg, po. In kind it is organism-based. More on the design: dose 500 mg/kg, route oral. The settings on record: in vivo. A digest of the protocol: as §4
The test system of data set [11] is Rattus norvegicus. As to the kind of experiment: Toxicity in rat assessed as elevation of AST level at 250 mg/kg, po. The class given is organism-based. More on the design: dose 250 mg/kg, route oral. To be noted: in vivo. A digest of the protocol:
as §4

Data set [12] in a line: AUC (0 to 24 hrs) in rat at 50 mg/kg, po. The class given is ADME, organism-based. Also on record: time < 24 hr, dose 50 mg/kg, route oral. To be noted: plasma. A digest of the protocol:
as §3

Data set [13] is described as follows: Cmax in rat at 250 mg/kg, po. In kind it is ADME, organism-based. Also on record: dose 250 mg/kg, route oral. To be noted: in vivo. Summed up: as §3
In data set [14] the test system is Rattus norvegicus. The data set can be described thus: Toxicity in rat assessed as elevation of ALT level at 250 mg/kg, po. In kind it is organism-based. More on the design: dose 250 mg/kg, route oral. The settings on record: in vivo. Summed up:
as §4

A short description of data set [15]: AUC (0 to 24 hrs) in rat at 250 mg/kg, po. In kind it is ADME, organism-based. Also on record: time < 24 hr, dose 250 mg/kg, route oral. The settings on record: plasma. A digest of the protocol: as §3
Data set [16] can be described thus: Cmax in rat at 500 mg/kg, po. In kind it is ADME, organism-based. More on the design: dose 500 mg/kg, route oral. The settings on record: in vivo. Summed up: as §3

In turn, `O=C(Nc1nc(-c2ccc(F)c(Br)c2)c(F)s1)c1cnc(N2CCC(C(=O)O)CC2)c(Cl)c1` had an EC50 at Thrombopoietin receptor of 670 nM.

The molecule `O=C(Nc1nc(-c2ccc(Cl)c(Cl)c2)c(F)s1)c1cnc(N2CCC(C(=O)O)CC2)c(Cl)c1` showed an EC50 on Thrombopoietin receptor of more than 1000 nM.

As for `CCc1sc(NC(=O)c2cnc(N3CCC(C(=O)O)CC3)c(Cl)c2)nc1-c1ccc(F)c(C(F)(F)F)c1`, the EC50 at Thrombopoietin receptor is 160 nM.

At Thrombopoietin receptor, `O=C(Nc1nc(-c2ccc(F)c(C(F)(F)F)c2)c(Cl)s1)c1cnc(N2CCC(C(=O)O)CC2)c(Cl)c1` registered an EC50 of 86 nM.

`O=C(Nc1nc(-c2ccc(F)c(C(F)(F)F)c2)c(F)s1)c1cnc(N2CCC(C(=O)O)CC2)c(Cl)c1`: the Activity entry in the data set with Rattus norvegicus [1] and in the data set on Rattus norvegicus [3] was “Non-toxic” each time. Further, the EC50 on Thrombopoietin receptor came out at 89 nM; in the data set filed under Mus musculus [4], 7 µg·h/mL. In the data set listed under Mus musculus [2], the result was inactive.

Regarding `N#Cc1sc(NC(=O)c2cnc(N3CCC(C(=O)O)CC3)c(Cl)c2)nc1-c1ccc(F)c(C(F)(F)F)c1`, the EC50 on Thrombopoietin receptor was more than 898 nM.

In the case of `CCCCc1cc(-c2nc(NC(=O)c3cnc(N4CCC(C(=O)O)CC4)c(Cl)c3)sc2F)ccc1F`, the EC50 at Thrombopoietin receptor amounted to 220 nM.

The molecule `O=C(Nc1nc(-c2ccc(F)c(C(F)(F)F)c2)ns1)c1cnc(N2CCC(C(=O)O)CC2)c(Cl)c1` showed an EC50 at Thrombopoietin receptor of 574 nM.

For the molecule `CC(C)Cc1cc(-c2nc(NC(=O)c3cnc(N4CCC(C(=O)O)CC4)c(Cl)c3)sc2F)ccc1F`, the EC50 on Thrombopoietin receptor stood at 58 nM.

As for `O=C(Nc1nc(-c2ccc(F)c(OC(F)(F)F)c2)c(F)s1)c1cnc(N2CCC(C(=O)O)CC2)c(Cl)c1`, the EC50 on Thrombopoietin receptor was 620 nM.

`O=C(Nc1nc(-c2ccc(F)c(OCC(F)(F)F)c2)c(F)s1)c1cnc(N2CCC(C(=O)O)CC2)c(Cl)c1` displayed an EC50 at Thrombopoietin receptor of 950 nM.

As to `O=C(Nc1nc(-c2ccc(F)c(Cl)c2)c(F)s1)c1cnc(N2CCC(C(=O)O)CC2)c(Cl)c1`, the EC50 at Thrombopoietin receptor was determined as 480 nM.

On Thrombopoietin receptor, `O=C(Nc1nc(-c2ccc(F)c(C(F)(F)F)c2)cs1)c1cnc(N2CCC(C(=O)O)CC2)c(Cl)c1` came in with an EC50 of 100 nM.

Take `Cc1sc(NC(=O)c2cnc(N3CCC(C(=O)O)CC3)c(Cl)c2)nc1-c1ccc(F)c(C(F)(F)F)c1`: the EC50 at Thrombopoietin receptor came out at 66 nM.

In turn, `O=C(Nc1nc(-c2cccc(C(F)(F)F)c2F)c(F)s1)c1cnc(N2CCC(C(=O)O)CC2)c(Cl)c1` yielded an EC50 at Thrombopoietin receptor of 702 nM.

On Thrombopoietin receptor, `O=C(Nc1ccn(-c2cccc(C(F)(F)F)c2F)n1)c1cnc(N2CCC(C(=O)O)CC2)c(Cl)c1` came in with an EC50 of more than 811 nM.

Regarding `O=C(Nc1nc(-c2cccc(C(F)(F)F)c2F)cs1)c1cnc(N2CCC(C(=O)O)CC2)c(Cl)c1`, the Activity result with Rattus norvegicus [1] is listed as “Non-toxic”; in the data set with Rattus norvegicus [7], 442 IU/L; with Rattus norvegicus [8], 1937 IU/L; with Rattus norvegicus [9] it was 3495 IU/L; in the data set with Rattus norvegicus [10], 579 IU/L; in the data set with Rattus norvegicus [11] it was 2952 IU/L. Also, the figures for the Activity with Rattus norvegicus [14] and in the data set with Rattus norvegicus [3] were 450 IU/L and “Non-toxic”, respectively. The values for the Cmax in data set [5], in [13] and in data set [16] were 20000 ng/mL, 48000 ng/mL and 84000 ng/mL, respectively. The AUC(0-t) at 24 h in [6] was determined as 1490 µg·h/mL; in [12], 84 µg·h/mL; in data set [15], 832 µg·h/mL. For the same molecule, the result in the data set filed under Mus musculus [2] was inactive. The EC50 in the data set listed under Mus musculus [4] was 27 µg·h/mL.

Take `CCCc1sc(NC(=O)c2cnc(N3CCC(C(=O)O)CC3)c(Cl)c2)nc1-c1ccc(F)c(C(F)(F)F)c1`: the EC50 at Thrombopoietin receptor was determined as 130 nM.

Turning to `CCOCc1cc(-c2nc(NC(=O)c3cnc(N4CCC(C(=O)O)CC4)c(Cl)c3)sc2F)ccc1F`, at Thrombopoietin receptor, the EC50 was more than 970 nM.
